Measurements of several laboratories.
Compare with care: the assays were run in different laboratories. pEC50, pIC50: −log10 of the molar value.
Read-out: cell growth or viability

| SMILES | cell line | technique | concentration | time | endpoint | value |
| --- | --- | --- | --- | --- | --- | --- |
| Cc1cnc(CNC(=O)c2c(=O)c3ccc(N4CCCN(C)CC4)nc3n3c2sc2ccccc23)cn1 | PLC-PRF-5 | imaging |  | 72 h | pIC50 | 6.48 |
| c1ccc(Oc2ccc(Nc3c4c(nc5ccccc35)CCC4)cc2)cc1 | J774.1 | resazurin |  | 72 h | pIC50 | 4.34 |
| Cc1nc(Nc2ncc(C(=O)Nc3c(C)cccc3Cl)s2)cc(N2CC[C@H](O)C2)n1 | HuT78 | ATP luminescence | 10 µM | 72 h | inhibition | 7% |
| Cc1cc(C)n(Cn2cnc3ccccc32)n1 | SH-SY5Y | MTT |  | 24 h | pIC50 | 4.08 |
| CN1CCN(c2ccc(Nc3c4ccccc4nc4ccccc34)cc2)CC1 | PLC-PRF-5 | imaging |  | 72 h | pIC50 | 5.49 |
| Cc1nc(NC(=O)N2CCC[C@H]2C(N)=O)sc1-c1ccnc(C(C)(C)C(F)(F)F)c1 | NCI-H596 | ATP luminescence |  | 5 days | pEC50 | 6.31 |
| CCOC(=O)c1cc(C)n(Cn2cnc3ccccc32)n1 | SH-SY5Y | MTT |  | 24 h | pIC50 | 3.92 |
| CCOc1ccc(Nc2c3c(nc4ccccc24)CCC3)cc1 | J774.1 | resazurin |  | 72 h | pIC50 | 4.48 |
| C[C@H](Nc1ccc2c(c1)OCCn1cc(N3C(=O)OC[C@H]3C(F)F)nc1-2)C(N)=O | NCI-H596 | ATP luminescence |  | 5 days | pEC50 | 7.08 |
| OCn1ccnc1 | SH-SY5Y | MTT |  | 24 h | pIC50 | 5.16 |
| [Cl-].[Li+] | CHO | MTT |  |  | pIC50 | < 2.00 |
